In ChEMBL document CHEMBL3763117, “Design, synthesis and biological evaluation of imidazo[2,1-b]thiazole and benzo[d]imidazo[2,1-b]thiazole derivatives as Mycobacterium tuberculosis pantothenate synthetase inhibitors” (Bioorg Med Chem, 2016):
pIC50: −log10 of the molar value. Converted amounts (≈) assume the structure as drawn. The source made the active and inactive calls. No cut-off for these calls is given here.

How the values were obtained:
Pantothenate synthetase = biological target: T1, Pantothenate synthetase (Mycobacterium tuberculosis, UniProt P9WIL5); assay: Inhibition of Mycobacterium tuberculosis pantothenate synthetase using pantoic acid as substrate and beta-alanine as reactant assessed as NAD+ formation by spectrophotmetry in presence of NADH
T1 sequence (P9WIL5 whole entry): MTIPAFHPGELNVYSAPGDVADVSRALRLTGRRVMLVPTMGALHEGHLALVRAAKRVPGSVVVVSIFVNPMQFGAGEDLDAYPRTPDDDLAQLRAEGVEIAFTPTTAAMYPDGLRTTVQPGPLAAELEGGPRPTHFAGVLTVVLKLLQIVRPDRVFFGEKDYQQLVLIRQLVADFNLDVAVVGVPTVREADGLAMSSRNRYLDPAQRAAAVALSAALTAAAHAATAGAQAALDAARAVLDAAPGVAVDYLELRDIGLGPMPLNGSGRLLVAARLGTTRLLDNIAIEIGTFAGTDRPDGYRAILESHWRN
Procedure, shortened: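 Recombinant MTB PS (panC, Rv3602c) expressed in E. coli BL21(DE3). Coupled assay in 100 mM HEPES pH 7.8: 0.4 mM NADH, 5 mM pantoic acid, 5 mM β-alanine, 10 mM ATP, 10 mM MgCl2, 1 mM phosphoenolpyruvate, with myokinase, pyruvate kinase and lactate dehydrogenase. Compounds were tested from 25 µM downward. Reaction was started with PS; NADH depletion was read at 340 nm at 37 °C, background-corrected.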

[1] = Cytotoxicity against mouse RAW264.7 cells assessed as inhibition of cell viability at 50 uM after 72 hrs by MTT assay; type: cell-based; details: read-out: INH
Procedure, shortened: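 RAW 264.7 mouse macrophages were exposed to compound at 50 µM for 72 h. Viability was read as MTT conversion to formazan.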

[2] = test system: Mycobacterium tuberculosis; assay: Antimycobacterial activity against Mycobacterium tuberculosis H37Rv ATCC 27294 after 7 days by microplate Alamar blue assay; type: functional; details: H37Rv ATCC 27294, 168 h
Procedure, shortened: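 MABA against M. tuberculosis H37Rv. Inoculum came from LJ medium, resuspended in 7H9-S (7H9, 0.1% casitone, 0.5% glycerol, OADC), adjusted to McFarland No. 1 and diluted 1:20. Two-fold dilutions spanned 50 to 0.78 µg/mL, in duplicate. Plates ran 7 days at 37 °C, then alamar blue was added overnight. MIC was the lowest concentration preventing the blue-to-pink change.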

[3] = test system: Mycobacterium tuberculosis; assay: Antimycobacterial activity against nutrient starved Mycobacterium tuberculosis H37Rv assessed as reduction in bacterial load for 7 days measured after 28 days by microplate reader analysis; type: functional
Procedure, shortened: (§1)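 H37Rv grown in 7H9/OADC, pelleted, washed twice and resuspended in PBS. It was starved in sealed bottles at 37 °C for 6 weeks. Cultures were exposed to drug at 10 µg/ml for 7 days at 37 °C. Ten-fold dilutions to 10^-6 in 7H9/OADC were plated in triplicate and incubated 28 days at 37 °C without agitation. Wells with visible growth were scored and MPN calculated.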

[4] = test system: Mycobacterium tuberculosis; assay: Antimycobacterial activity against nutrient starved Mycobacterium tuberculosis H37Rv assessed as reduction in bacterial load at 10 ug/ml incubated for 7 days measured after 28 days by microplate reader analysis; type: functional; procedure, shortened: as §1
Mycobacterium marinum [5] = assay: Antimycobacterial activity against Mycobacterium marinum ATCC BAA-535 infected in Zebra fish model assessed as reduction in bacterial load at 10 mg/kg, po administered for 7 days measured after 14 days by MPN assay; type: functional
Procedure, shortened: (§2)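 Adult zebra fish infected with M. marinum ATCC BAA-535 (grown at 30 °C in Middlebrook 7H9 broth). Oral treatment began 7 days post infection and ran for 7 days. Fish were then sacrificed and homogenised in 7H9 broth. Homogenate was serially diluted to 10^-6, plated in 48-well plates and incubated at 30 °C. Bacterial count was by MPN.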

Mycobacterium marinum [6] = assay: Antimycobacterial activity against Mycobacterium marinum ATCC BAA-535 infected in Zebra fish model assessed as reduction in bacterial load at 5 mg/kg, po administered for 7 days measured after 14 days by MPN assay; type: functional; procedure, shortened: as §2

SMILES	pIC50 (Pantothenate synthetase)	cytotoxicity at 72 h, 50 µM [1] [%]	MIC [2] [µM]	MIC [3] [µg/mL]	Activity [4] [deltalog10CFU/ml]	Activity (Mycobacterium marinum [5])	Activity (Mycobacterium marinum [6]) [deltalog10CFU/ml]
Cc1nc2sccn2c1C(=O)NCc1ccccc1	5.97	12.7	11.5 (≈ 3.13 µg/mL)				
Cc1nc2sc3ccccc3n2c1C(=O)NNC(=O)c1cccc2ccccc12	5.86	32	15.6 (≈ 6.25 µg/mL)				
Cc1nc2sccn2c1C(=O)N/N=C/c1ccccc1	6.24	23.1	23.2 (≈ 6.6 µg/mL)				
Cc1nc2sc3ccccc3n2c1C(=O)NNC(=O)c1ccccc1	5.96	29.7	35.7 (≈ 12.5 µg/mL)				
Cc1nc2sccn2c1C(=O)NNC(=O)c1cccc2ccccc12	6.19	27.5	17.8 (≈ 6.25 µg/mL)				
NNC(=O)c1ccncc1 [ISONIAZID]	< 4.60		0.72 (≈ 0.0987 µg/mL)	0.05 (≈ 0.365 µM)	1.1	1.8 deltalog10CFU/ml	
Cc1nc2sccn2c1C(=O)NNC(=O)c1ccccc1	5.27	10.3	40.1 (≈ 12 µg/mL)				
Cc1ccc(C(=O)NNC(=O)c2c(C)nc3sc4ccccc4n23)cc1	5.23	53	17.1 (≈ 6.25 µg/mL)				
Cc1nc2sccn2c1C(=O)NC1CCCCC1	5.70	32.1	11.8 (≈ 3.12 µg/mL)				
Cc1nc2sc3ccccc3n2c1C(=O)N/N=C/c1ccc(N(C)C)cc1	5.84	12.1	4.13 (≈ 1.56 µg/mL)				
Cc1nc2sc3ccccc3n2c1C(=O)NCc1ccccc1	6.08	6.62	19.4 (≈ 6.25 µg/mL)				
Cc1nc2sc3ccccc3n2c1C(=O)NNC(=O)c1ccc(Oc2ccccc2)cc1	6.28	10.4	3.53 (≈ 1.56 µg/mL)			1.5 deltalog10CFU/ml	
Cc1nc2sc3ccccc3n2c1C(=O)N/N=C/c1ccc(C(F)(F)F)cc1	5.27	16.1	16.5 (≈ 6.65 µg/mL)				
Cc1nc2sccn2c1C(=O)Nc1ccc(Br)cc1	6.16	32.3	2.32 (≈ 0.78 µg/mL)		2		
Cc1nc2sccn2c1C(=O)N/N=C/c1ccc(C(F)(F)F)cc1	6.17	12.8	17.7 (≈ 6.25 µg/mL)				
Cc1nc2sccn2c1C(=O)N/N=C/c1ccc(Br)cc1	5.92	22.2	34.4 (≈ 12.5 µg/mL)				
Cc1nc2sccn2c1C(=O)NNC(=O)c1ccc(Oc2ccccc2)cc1	5.91	2.98	7.96 (≈ 3.12 µg/mL)				
CCOc1ccc(NC(=O)c2c(C)nc3sc4ccccc4n23)cc1	5.68	52.7	42 (≈ 14.7 µg/mL)				

SMILES	pIC50 (Pantothenate synthetase)	cytotoxicity at 72 h, 50 µM [1] [%]	MIC [2] [µM]	MIC [3] [µg/mL]	Activity [4] [deltalog10CFU/ml]	Activity (Mycobacterium marinum [5])	Activity (Mycobacterium marinum [6]) [deltalog10CFU/ml]
CO[C@H]1/C=C/O[C@@]2(C)Oc3c(C)c(O)c4c(O)c(c(/C=N/N5CCN(C)CC5)c(O)c4c3C2=O)NC(=O)/C(C)=C\C=C\[C@H](C)[C@H](O)[C@@H](C)[C@@H](O)[C@@H](C)[C@H](OC(C)=O)[C@@H]1C [RIFAMPIN]				0.1 (≈ 0.122 µM)	2.1		1.9
CC[C@@H](CO)NCCN[C@@H](CC)CO [ETHAMBUTOL]	< 4.60		7.64 (≈ 1.56 µg/mL)				
Cc1nc2sc3ccccc3n2c1C(=O)N/N=C/c1ccccc1	5.67	34.6	9.35 (≈ 3.13 µg/mL)				
Cc1nc2sccn2c1C(=O)NNC(=O)C1CCCCC1	5.27	31.2	20.4 (≈ 6.25 µg/mL)				
Cc1nc2sc3ccccc3n2c1C(=O)NC1CCCCC1	5.99	13.4	19.9 (≈ 6.25 µg/mL)				
Cc1nc2sccn2c1C(=O)Nc1ccccc1	6.13	14.1	12.1 (≈ 3.12 µg/mL)				
Cc1nc2sc3ccccc3n2c1C(=O)N/N=C/c1ccc(Br)cc1	5.99	10.1	15.1 (≈ 6.25 µg/mL)				
Cc1ccc(C(=O)NNC(=O)c2c(C)nc3sccn23)cc1	5.30	39.2	5.96 (≈ 1.87 µg/mL)		2.1		
COc1c(N2C[C@@H]3CCCN[C@@H]3C2)c(F)cc2c(=O)c(C(=O)O)cn(C3CC3)c12 [MOXIFLOXACIN]				0.78 (≈ 1.94 µM)			2.9
Cc1nc2sccn2c1C(=O)N/N=C/c1ccc(N(C)C)cc1	5.60	6.75	38.2 (≈ 12.5 µg/mL)				
COc1ccc(NC(=O)c2c(C)nc3sccn23)cc1	5.23	58.7	20.7 (≈ 5.96 µg/mL)				
Cc1nc2sc3ccccc3n2c1C(=O)Nc1ccc(Br)cc1	6.28	20.9	16.2 (≈ 6.25 µg/mL)				
Cc1nc2sc3ccccc3n2c1C(=O)Nc1ccccc1	5.99	33.2	40.7 (≈ 12.5 µg/mL)				
Cc1nc2sc3ccccc3n2c1C(=O)NNC(=O)C1CCCCC1	5.54	45.4	17.5 (≈ 6.25 µg/mL)				
COc1cc(/C=N/NC(=O)c2c(C)nc3sccn23)cc(OC)c1OC	5.25	1.17	33.4 (≈ 12.5 µg/mL)				
COc1cc(/C=N/NC(=O)c2c(C)nc3sc4ccccc4n23)cc(OC)c1OC	5.68	16.2	29.4 (≈ 12.5 µg/mL)				
CC1(C)S[C@@H]2[C@H](NC(=O)[C@H](N)c3ccc(O)cc3)C(=O)N2[C@H]1C(=O)O						inactive	
